Activity calls are given as the source filed them. No cut-off for these calls is given here.
Tests used:
Homo sapiens = organism: Homo sapiens; test: Inhibition of PP2A from human red blood cells
Outline: (§1)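 PP1 (rabbit skeletal muscle) and PP2A (human red blood cells), commercial enzymes. In vitro assays run in duplicate. Compounds tested at 10 µg/mL, with tautomycin at 30 ng/mL as reference.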

[1] = target: Dual specificity protein phosphatase 3 (Homo sapiens) (UniProt P51452); test: Inhibition of VHR expressed in Escherichia coli BL21([…])
Dual specificity protein phosphatase 3 (Homo sapiens), sequence (P51452 whole entry, looked up): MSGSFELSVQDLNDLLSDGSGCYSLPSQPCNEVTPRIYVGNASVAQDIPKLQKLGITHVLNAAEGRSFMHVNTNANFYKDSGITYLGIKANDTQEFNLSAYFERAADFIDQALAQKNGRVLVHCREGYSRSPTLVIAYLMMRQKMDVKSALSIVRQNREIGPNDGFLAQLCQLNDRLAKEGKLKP
Outline: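 VHR dual-specificity phosphatase overexpressed in E. coli BL21(DE3). Assays run in triplicate. Compounds tested at 100 µg/mL (some at 30 µg/mL). References were tautomycin at 30 ng/mL and RK-682 at 10 µg/mL.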

3Y1 cell line = test: Induction of morphological changes in rat 3Y1 cells by indirect immunofluorescence technique; format: functional, cell-based
Outline: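 3Y1 rat fibroblasts cultured in DMEM plus 10% fetal calf serum under humidified 5% CO2. Cytoskeletal changes after treatment visualized by indirect immunofluorescence microscopy.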

brain [2] = test: Induction of microtubule assembly in bovine brain cells by turbidimetric assay; format: cell-based; settings: Bos taurus
Outline: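 Turbidity assay: microtubule protein at 2.0 mg/mL in Mes buffer incubated at 37 °C. Absorbance at 350 nm followed over time.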

[3] = Cytotoxicity against rat 3Y1 cells at 10 ug/ml by flow cytometry; format: cell-based
Outline: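 Rat normal fibroblast 3Y1 cells grown in Dulbecco's modified MEM with 10% fetal calf serum, humidified 5% CO2. Cell-cycle progression after treatment assessed by flow cytometry.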

[4] = Inhibition of PTP-S2
Outline: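 PTP-S2 overexpressed in E. coli BL21(DE3). Phosphatase assays run in triplicate. Compounds tested at 10 µg/mL, with tautomycin at 30 ng/mL as reference.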

Oryctolagus cuniculus = organism: Oryctolagus cuniculus; test: Inhibition of rabbit muscle PP1; outline: as §1
brain [5] = test: Induction of actin assembly in bovine brain cells by turbidimetric assay; format: cell-based; settings: Bos taurus

SMILES	Activity (Homo sapiens)	Activity [1]	Activity [4]	Activity (Oryctolagus cuniculus)	Activity (3Y1 cell line)	Activity (brain [2])	Activity [3]	Activity (brain [5])
CC[C@@H]1C=CC(=O)O[C@@H]1[C@H](C)C[C@@H](C)[C@@H](O)C[C@H](O)/C=C\C=C/c1cccc(O)c1Cl [BITUNGOLIDE A]	inactive	inactive	inactive	inactive	inactive	inactive	Active	inactive
CC[C@@H]1C=CC(=O)O[C@@H]1[C@H](C)C[C@@H](C)[C@@H](O)C[C@H](O)/C=C/C=C/c1cccc(O)c1Cl [BITUNGOLIDE B]	inactive	inactive	inactive	inactive	inactive	inactive	Active	inactive
CC[C@@H]1C=CC(=O)O[C@@H]1[C@H](C)C[C@@H](C)[C@@H](O)C[C@H](O)/C=C\C=C\c1cccc(O)c1Cl [BITUNGOLIDE C]	inactive	inactive	inactive	inactive	inactive	inactive	Active	inactive
CC[C@@H]1C=CC(=O)O[C@@H]1[C@H](C)CC[C@@H](O)C[C@H](O)/C=C/C=C/c1ccccc1 [BITUNGOLIDE F]	inactive	inactive	inactive	inactive	inactive	inactive	Active	inactive

Second part, led by results:

Activity (Homo sapiens)	Activity [1]	Activity [4]	Activity (Oryctolagus cuniculus)	SMILES	Activity (3Y1 cell line)	Activity (brain [2])	Activity [3]	Activity (brain [5])
inactive	inactive	inactive	inactive	CC[C@@H]1C=CC(=O)O[C@@H]1[C@H](C)C[C@@H](C)[C@@H](O)C[C@H](O)/C=C/C=C\c1cccc(O)c1Cl [BITUNGOLIDE D]	inactive	inactive	Active	inactive
inactive	inactive	inactive	inactive	CC[C@@H]1C=CC(=O)O[C@@H]1[C@H](C)C[C@@H](C)[C@@H](O)C[C@H](O)/C=C/C=C/c1ccccc1 [BITUNGOLIDE E]	inactive	inactive	Active	inactive

Source: ChEMBL document CHEMBL1137814, “Bitungolides A-F, new polyketides from the Indonesian sponge Theonella cf. swinhoei” (J Nat Prod, 2002)
